Compound activity (PubChem)
Hits are enriched below; roughly 1.5% of the tested compounds scored in any of these assays.
APJ antag: APJ receptor antagonism; P35414; CHO-K1 APJ beta-arrestin complementation, luminescence; inhibition, % at 20 µM; 330,000 compounds, 0.32% hits; AID 2521;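 active = inhibition above about 40% at 20 µM, limit read from the data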;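 also: cells challenged with 10 nM apelin-13 agonist together with compound; plate controls were apelin-13 plus DMSO wells for no effect and DMSO wells lacking apelin-13 for full effect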
hiPSC survival: enhancers of human iPSC single-cell survival; hiPSC single-cell survival, ATPlite luminescence; 100% = ROCK inhibitor wells, 0% = DMSO; survival enhancement, % at 20 µM; 360,000 compounds, 0.044% hits; AID 602274; in the data active = survival enhancement above about 18%;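 also: cells exposed to compounds for 16 hours before the ATP read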
CXCR6 block: inhibitors of human CXCR6 receptor; O00574; CHO-K1 PathHunter CXCR6 beta-arrestin, luminescence; inhibition, % at 20 µM; 360,000 compounds, 0.36% hits; in the data active = inhibition above about 34%, passing the limit was not always enough;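 also: antagonist mode with CXCL16 agonist at 10 nM final; 0% = 10 nM CXCL16 with DMSO and 100% = unstimulated wells without agonist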
EBI2 antag: EBI2 (human) antagonism | inhibition, % at 5 µM | P32249 | EBI2 beta-arrestin recruitment, luminescence, 7a,25-OHC stimulated | 360,000 compounds, 0.81% hits; in the data active = inhibition above about 38%;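 also: enzyme fragment complementation signal reports receptor beta-arrestin coupling in cells; 0% = agonist plus DMSO wells and 100% = wells without agonist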
Target sequence (P32249 whole entry, looked up, the tested form may be a part): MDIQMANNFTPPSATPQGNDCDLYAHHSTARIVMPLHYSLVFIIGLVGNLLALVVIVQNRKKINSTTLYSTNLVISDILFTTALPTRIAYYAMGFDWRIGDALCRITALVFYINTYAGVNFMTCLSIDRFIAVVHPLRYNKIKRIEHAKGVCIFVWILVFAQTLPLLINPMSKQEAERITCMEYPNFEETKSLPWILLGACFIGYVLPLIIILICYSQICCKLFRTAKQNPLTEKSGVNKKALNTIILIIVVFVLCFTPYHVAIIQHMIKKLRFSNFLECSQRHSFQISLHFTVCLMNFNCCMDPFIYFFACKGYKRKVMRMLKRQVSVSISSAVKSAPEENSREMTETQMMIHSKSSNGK
APJ ag: agonists of human APJ apelin receptor | P35414 | activation, % at 20 µM | CHO-K1 APJ PathHunter beta-arrestin, luminescence; 0% DMSO wells, 100% apelin | 330,000 compounds, 0.11% hits;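 active = activation more than six SD over the plate average, tested at 20 µM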;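 also: 0% = DMSO alone and 100% = apelin-13 at 10 nM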
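Assay system: CHO-K1 cells stably expressing ProLink-tagged human APJ and arrestin–beta-gal acceptor. Compound dosing: 20 µM single point, 1% DMSO. Times: 16-18 h seeding, 90 min dark compound exposure, 60 min detection. Detection: beta-gal luminescence. Evaluation: APJ–arrestin association signal. Controls: negative DMSO alone, positive Apelin-13 at 10 nM.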
CCR6 antagonist: antagonists of human CCR6 receptor | CHO-K1 CCR6 PathHunter beta-arrestin, luminescence, CCL20-stimulated | AID 493098 | inhibition, % at 20 µM | 340,000 compounds, 0.49% hits | P51684;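 active = compounds whose inhibition of the agonist-driven luminescence signal at 20 µM reaches about 50%, limit read from the data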;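 also: cells stimulated with CCL20 at 14 nM final; plate controls were DMSO with CCL20 for no effect and DMSO without agonist for full effect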
APJ ag conf: confirmation of human APJ apelin receptor agonists. shares compounds with APJ ag. CHO-K1 APJ PathHunter beta-arrestin, luminescence. activation, % at 20 µM. 310 compounds, 10% hits. AID 2764;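 active = activation above 40%, taking the highest of four retests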;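 also: plate controls were DMSO wells for no effect and apelin-13 at 10 nM for full effect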
* hit, by the source's call; / = no result given.

SMILES	APJ antag	hiPSC survival	CXCR6 block	EBI2 antag	APJ ag	CCR6 antagonist	APJ ag conf
OCC[C@@H]1C[C@H](O)[C@@H](O)[C@]2(OCCc3cc(Cl)ccc32)O1	/	2	1	2	/	/	/
O=C1NC[C@H](Cc2ccccc2)N(CC2CCN(CCCC3CCCC3)CC2)C1=O	/	-1	-7	-14	/	-1	/
O=C1N/C(=N\S(=O)(=O)c2ccccc2)S/C1=C\c1cc([N+](=O)[O-])ccc1O	33	2	14	-6	-3	15	/
O=C(NCCCN1CCOCC1)c1cccc(NS(=O)(=O)c2ccc(Br)cc2)c1	5	0	6	-11	-4	4	/
Cc1ccc(C(=O)OCC(=O)NCc2ccc(Cl)cc2Cl)o1	9	0	-6	5	-3	10	/
CC(C)Oc1cc(F)ccc1-c1cc(C(=O)NCCCn2ccnc2)[nH]n1	/	3	2	-4	/	/	/
Cc1ncc(CO)c2c1Oc1nc(-c3ccccc3)nc(SCC(=O)N(C)c3ccccc3)c1C2	-134	/	/	/	28*	/	23
COc1ccccc1NC(=O)COC(=O)CCn1c(C)csc1=O	12	0	-9	-5	-5	2	/
CCOc1cc2[nH]c(=S)n(CCN3CCC(C)CC3)c(=O)c2cc1OCC	-1	-1	-2	0	27*	14	13
N#Cc1ccc(NC(=O)Nc2ccc(Oc3ccc(NC(=O)Nc4ccc(C#N)cc4)cc3)cc2)cc1	-59	-1	-16	-33	19*	-14	36
O=C(c1cnn2c(C(F)(F)F)cc(-c3cccs3)nc12)N1CCN(Cc2ccccc2)CC1	-4	1	-3	-2	30*	4	8
CC(=O)Nc1ccc(NC(=O)COC(=O)c2ccc([N+](=O)[O-])o2)cc1	-22	-2	-24	-12	12*	3	11
CCC(C)[C@H](NC(=O)N1CCn2c1nc1ccccc12)C(=O)NCCc1ccc(OC)c(OC)c1 (stereo partly drawn)	7	0	5	-3	-2	17	/
CCOC(=O)C1=C(Cn2cnc3ccccc32)NC(=O)NC1c1cc(C)ccc1C (stereo not drawn)	31	3	9	-42	62*	13	59*
C=CCC(C(=O)OC)(C(=O)OC)c1ccc([N+](=O)[O-])cc1[N+](=O)[O-]	-35	0	1	-13	14*	2	4
COc1ccc(/C(N)=N/OC(=O)c2cccc([N+](=O)[O-])c2C)cc1	-81	1	-19	12	18*	-17	18
CS(=O)c1nc(-c2ccc(Br)cc2)cc(-c2ccccc2)c1C#N (stereo not drawn)	-6	-3	-16	64*	36*	10	18
COc1ccc(C(=O)NC(=S)Nc2ccc(N3CCN(C(C)=O)CC3)cc2)cc1[N+](=O)[O-]	13	-1	30	6	-3	44	/
C/C(COc1ccccc1)=N\NC(=O)c1nnn(-c2nonc2N)c1CSc1ccccc1	-29	0	-4	-4	19*	9	32
Cc1cc(C(=O)COC(=O)c2ccc(O)cc2O)c(C)n1C(C)C	-3	-1	6	10	-2	-2	/
Cc1cc(NC(=O)c2ccc([N+](=O)[O-])cc2Cl)ccc1NC(=O)c1ccco1	-34	1	-12	-19	/	4	/
CC(C)(C)OC(=O)[C@H]1[C@H](c2ccc([N+](=O)[O-])cc2)C2(C(=O)c3ccccc3C2=O)C2c3ccccc3C=NN21 (stereo partly drawn)	-2	3	2	9	43*	17	44*
COC(=O)[C@@]12C[C@@H](CC(=O)NCC34CC5CC(CC(C5)C3)C4)C(=O)N(Cc3ccco3)C1=CCC(C)(C)C2	/	/	/	19	/	/	/
S=C(Nc1ccccc1)Nc1ccc(Cl)cc1Cl	22	4	6	7	-2	23	/
O=C(NCC1COc2ccccc2O1)c1cccc(S(=O)(=O)NCc2ccccc2)c1 (stereo not drawn)	10	0	-23	9	-1	17	/
SMILES	APJ antag	hiPSC survival	CXCR6 block	EBI2 antag	APJ ag	CCR6 antagonist	APJ ag conf
O=C(Nc1ccc(NC(=O)c2ccc([N+](=O)[O-])cc2[N+](=O)[O-])cc1)c1ccco1	-19	0	-11	-6	11*	-20	11
CCCn1c(=O)c(C(=O)Nc2c(C)n(C)n(-c3ccccc3)c2=O)c(O)c2ccccc21	-12	-2	9	-3	26*	-11	19
O=C(NCCc1ccccc1F)C1CCC(=O)N(CCCN2CCCC2=O)C1 (stereo not drawn)	13	-1	-2	-4	1	4	/
N#CC(C#N)=C1CCCc2sccc21	/	0	-2	-5	/	4	/
CCOc1cc2[nH]c(=S)n(CCN3CCCCC3CC)c(=O)c2cc1OCC (stereo not drawn)	4	-3	3	22	78*	3	39
C(=C\c1ccccc1)/CN1CCN(C(c2cc3ccccc3o2)c2nnnn2-c2ccc3c(c2)OCCO3)CC1 (stereo not drawn)	/	1	11	38	/	/	/
CCSc1nc(O)c(CC)c(=O)n1C(C)CC (stereo not drawn)	-19	-2	-3	-1	39*	-25	61*
O=C(O)c1ccc(COc2ccc3c4c(c(=O)oc3c2)CCC4)o1	3	-2	-5	-2	-9	10	/
O=C(Cn1ncc2c([nH]c3ccccc32)c1=O)Nc1ccc(CN2CCCCC2)cc1	-13	0	-7	-9	91*	5	0
ClC(Cl)(Cl)c1nc(N/N=C/c2ccncc2)c2ccccc2n1	-12	0	0	10	0	2	/
O=C(COC(=O)c1ccc2c(c1Cl)C(=O)c1ccccc1C2=O)NC1CC1	-29	2	-24	-9	13*	-18	25
NC(=O)COC(=O)C1CSC2(c3ccc(F)cc3)CCC(=O)N12 (stereo not drawn)	0	0	4	-6	-2	7	/
Cc1c(C(=O)Nc2nc3ccccc3[nH]2)oc2ccccc12	8	-1	20	9	-1	56*	/
CCN(CC)c1ccc(C(=C2C=CC(=[N+](CC)CC)C=C2)c2ccc(N(CC)CC)cc2)cc1	/	-1	108*	20	/	114*	/
COc1cc(/C=N/Nc2nc(-c3ccc(S(=O)(=O)N(C)C)cc3)cs2)ccc1O	-70	0	-18	10	21*	-17	32
CCCNC(=O)NC(=O)CN1C(=O)NC(C)(c2ccc3ccccc3c2)C1=O (stereo not drawn)	0	0	-4	-1	-4	2	/
